Assay results as given in PMC10390885 (Clinical Cancer Research, 2023).
“And” between values parts separate entries of the source, which are not always exact repeats. Equal entries are not always repeated. “Also recorded” adds a separate entry of the source. Where two headings read alike, the source gives them in different places.

Tests used:
ER [1] = details: ER+ cell lines; preclinical studies; cited from earlier work
[2] = system: ESR1 mutant and wild-type patient-derived xenograft models of ER+ breast cancer; details: preclinical, cited from earlier work
[3] = system: ER+/HER2− advanced or metastatic breast cancer; assay: Antitumor activity by RECIST v1.1; assay type: in vivo, human
ER [4] = assay: IHC of ER protein in baseline and on-treatment biopsies; assay type: in vivo, human; details: on-treatment (cycle 2 or 3, day 8) vs baseline biopsies
Outline: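 Baseline and on-treatment tumour biopsies (cycle 2 or 3, day 8) were stained for ER by IHC in one laboratory and scored by one pathologist. H-score (0–300) = 3×% strong-intensity nuclei + 2×% intermediate + 1×% weak nuclei among tumour cells. Paired samples only.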

[5] = system: postmenopausal women with ER+/HER2− locally advanced or metastatic breast cancer; assay: Phase I safety: adverse events; assay type: in vivo, human
Outline: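 Oral tablets were given as a single lead-in dose on day −7, then once daily from day 1 in 28-day cycles. Escalation used a 3+3 design, starting at 600 mg/day with 400 mg steps, plus an expansion cohort at 1,400 mg/day. DLT window ran from day −7 through cycle 1 (35 days). AEs were graded by NCI CTCAE v4.0. All patients dosed on cycle 1 day 1 were included, summarised descriptively.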

ESR1 mutations in ctDNA = assay: FACT next-generation sequencing ctDNA assay; assay type: in vivo, human; details: 1,400 mg; vs 52% pretreatment
[6] = system: PIK3CA/AKT1 mutations in ctDNA; assay: ctDNA BEAMing digital PCR, PIK3CA/AKT1 mutant allele frequency; assay type: in vivo, human; details: first postbaseline ctDNA sample (cycle 3 day 1 or end-of-treatment)
Outline: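 Hotspot mutations were measured in plasma ctDNA by BEAMing digital PCR: AKT1 E17K and PIK3CA C420R, E542K, E545G/K, Q546K, M1043I, H1047L/R/Y. Mutant allele fraction at baseline was compared with the first available post-baseline sample (cycle 3 day 1 or end of treatment) in paired samples.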

ER [7] = assay: [18F]-fluoroestradiol; assay type: in vivo, human; details: cycle 2 day 3 vs baseline; 9 patients with FES-avid disease; 600, 1,000, 1,400 mg
ER [8] = details: preclinical studies; cited from earlier work
[9] = system: advanced ER-positive HER2-negative breast cancer; details: cited from earlier work
[10] = N = 42, considered related to study drug, any grade
[11] = N = 42, considered related to study drug, grade 3
[12] = N = 42, regardless of causality, any grade
[13] = N = 42, regardless of causality, grade 3

Which ER antagonist/agonist profile (ER [1]) does the source give for `CC/C(=C(/c1ccc(/C=C/C(=O)O)cc1)c1ccc2[nH]ncc2c1)c1ccc(F)cc1Cl` [GDC-0810, reference compound] here?
Its ER antagonist/agonist profile is “partial agonism”.

Which ER antagonist/agonist profile (ER [1]) does the source give for `CC1=C(c2cccc(O)c2)[C@H](c2ccc(OCCN3CC(CF)C3)cc2)Oc2ccc(O)cc21` [GDC-0927] here?
The ER antagonist/agonist profile was “full antagonist profile”.

And the ER degradation (ER [1])?
The ER degradation was “ER degradation in all ER^+ cell lines tested”.

And the “Tolerability at efficacious dose range” value ([2]; 10–100 mg/kg/day)?
The value was “well tolerated”.

And the “Antitumor activity in xenograft models” value ([2]; ER+ breast cancer xenograft models)?
The value was “induces tumor regression; also recorded: dose-dependent antitumor activity”.

What about the “In vivo efficacious dose range” value [2] of the same molecule?
The value was 10 to 100 mg/kg/day.

What about the “Confirmed complete or partial responses” value ([3]; N = 42) of the same molecule?
Its value is “no complete or partial responses; also recorded: no confirmed CRs or PRs”.

And the “Patients with confirmed best overall response of non-CR/PD” value ([3]; five patients, all at 1,400 mg)?
The value was 14%.

What about the “Patients achieving clinical benefit” value ([3]; patients with baseline ctDNA ESR1 mutation(s), six of 22) of the same molecule?
Its value is 27%.

What about the “Patients achieving clinical benefit” value ([3]; patients without detectable baseline ctDNA ESR1 mutations, 6 of 20) of the same molecule?
Its value is 30%.

What about the “Reduction in ER expression (ER protein, IHC), average” value (ER [4]) of the same molecule?
The value was “approximately 40%”.

What about the “AEs leading to withdrawal” value ([5]; N = 42) of the same molecule?
The value was “no reports and None”.

And the Deaths ([5]; N = 42)?
The Deaths was “no deaths; also recorded: no reports”.

And the “Dose modifications due to AEs” value ([5]; N = 42)?
Its value is “no dose modifications”.

And the “Grade 4 or grade 5 AEs” value ([5]; N = 42)?
The value was “no grade 4 or grade 5 AEs; also recorded: no grade 4 or 5 AEs”.

What about the “Treatment-related serious adverse events (SAE)” value ([5]; N = 42) of the same molecule?
The value was “no reports”.

And the “Patients with any adverse events” value ([5]; N = 42, 600-1,400 mg once daily oral, regardless of causality, any grade)?
The value was 37 n (%) and 37 (88) n (%).

And the Constipation [5, 10]?
The Constipation was 6 n (%) and 6 (14) n (%).

And the Diarrhea [5, 10]?
Its Diarrhea is 5 n (%) and 5 (12) n (%).

And the Fatigue [5, 10]?
The Fatigue was 5 n (%) and 5 (12) n (%).

And the Hot flush [5, 10]?
Its Hot flush is 8 n (%) and 8 (19) n (%).

And the Nausea [5, 10]?
Its Nausea is 8 n (%) and 8 (19) n (%).

And the “Patients with at least one adverse event” value [5, 10]?
The value was 30 n (%) and 30 (71) n (%).

What about the “Total number of events” value [5, 10] of the same molecule?
Its value is 109.

And the Constipation [5, 11]?
The Constipation was 0 n (%).

And the Diarrhea [5, 11]?
Its Diarrhea is 0 n (%).

And the Fatigue [5, 11]?
The Fatigue was 0 n (%).

And the Hot flush [5, 11]?
Its Hot flush is 0 n (%).

And the Nausea [5, 11]?
The Nausea was 0 n (%).

And the “Patients with at least one adverse event” value [5, 11]?
The value was 0 n (%).

What about the “Total number of events” value [5, 11] of the same molecule?
Its value is 0.

And the Anemia [5, 12]?
The Anemia was 6 n (%) and 6 (14) n (%).

What about the Arthralgia [5, 12] of the same molecule?
The Arthralgia was 8 n (%) and 8 (19) n (%).

What about the “Aspartate aminotransferase (AST) increased” value [5, 12] of the same molecule?
Its value is 5 (12) n (%).

What about the Asthenia [5, 12] of the same molecule?
Its Asthenia is 5 (12) n (%).

And the Back pain [5, 12]?
The Back pain was 7 n (%) and 7 (17) n (%).

And the Constipation [5, 12]?
Its Constipation is 9 n (%) and 9 (21) n (%).

What about the Cough [5, 12] of the same molecule?
Its Cough is 5 (12) n (%).

What about the Diarrhea [5, 12] of the same molecule?
Its Diarrhea is 9 n (%) and 9 (21) n (%).

What about the Fatigue [5, 12] of the same molecule?
Its Fatigue is 8 n (%) and 8 (19) n (%).

What about the Headache [5, 12] of the same molecule?
Its Headache is 6 n (%) and 6 (14) n (%).

And the Hot flush [5, 12]?
Its Hot flush is 8 n (%) and 8 (19) n (%).

What about the Nausea [5, 12] of the same molecule?
Its Nausea is 14 n (%) and 14 (33) n (%).

What about the Pain in extremity [5, 12] of the same molecule?
Its Pain in extremity is 5 (12) n (%).

And the Vomiting [5, 12]?
The Vomiting was 7 n (%) and 7 (17) n (%).

And the Anemia [5, 13]?
The Anemia was 0 n (%).

What about the Arthralgia [5, 13] of the same molecule?
Its Arthralgia is 0 n (%).

What about the “Aspartate aminotransferase (AST) increased” value [5, 13] of the same molecule?
Its value is 0 n (%).

And the Asthenia [5, 13]?
The Asthenia was 1 (2) n (%).

And the Back pain [5, 13]?
Its Back pain is 2 n (%) and 2 (5) n (%).

And the Constipation [5, 13]?
The Constipation was 0 n (%).

And the Cough [5, 13]?
Its Cough is 0 n (%).

What about the Diarrhea [5, 13] of the same molecule?
The Diarrhea was 0 n (%).

And the Fatigue [5, 13]?
Its Fatigue is 0 n (%).

And the Headache [5, 13]?
Its Headache is 0 n (%).

What about the Hot flush [5, 13] of the same molecule?
The Hot flush was 0 n (%).

And the Nausea [5, 13]?
Its Nausea is 0 n (%).

And the Pain in extremity [5, 13]?
The Pain in extremity was 0 n (%).

What about the “Patients with any adverse events” value [5, 13] of the same molecule?
Its value is 9 (21) n (%).

What about the Vomiting [5, 13] of the same molecule?
The Vomiting was 0 n (%).

And the “Patients with AEs that led to dose interruptions” value ([5]; N = 42, seven patients)?
The value was 17%.

And the “Patients with at least one SAE considered unrelated to GDC-0927” value ([5]; N = 42, seven patients)?
Its value is 17%.

And the “Patients with AEs of special interest (grade 2 deep vein thrombosis, grade 2 jugular vein thrombosis)” value ([5]; N = 42, two patients, both considered unrelated)?
Its value is 5%.

And the DLTs ([5]; day −7 through first cycle (35 days), 600-1,400 mg/day)?
The DLTs was “no reports of DLTs”.

And the MTD ([5]; oral once daily, doses up to the MAD of 1,400 mg/day)?
The MTD was “not reached”.

And the “Prevalence of ESR1 mutations in on-treatment samples” value (ESR1 mutations in ctDNA)?
The value was 35%.

And the “Patients with decline in PIK3CA/AKT1 MAF” value [6]?
Its value is 8 of 13.

What about the “Reduction in FES uptake” value (ER [7]) of the same molecule?
The value was > 90%.

And the “ER agonism in the uterus” value (ER [8])?
Its value is “lacked ER agonism”.

For `C[C@@H]1Cc2c(ccc3[nH]ncc23)[C@@H](c2ccc(NC3CN(CCCF)C3)cn2)N1CC(F)(F)F` [camizestrant], which “Median PFS” value ([9]; SERENA-2, camizestrant 75 mg) is on record?
The value was 7.2 months.

And the “Median PFS” value ([9]; SERENA-2, camizestrant 150 mg)?
The value was 7.7 months.

With `C[C@]12CC[C@@H]3c4ccc(O)cc4C[C@@H](CCCCCCCCC[S+]([O-])CCCC(F)(F)C(F)(F)F)[C@H]3[C@@H]1CC[C@@H]2O` (stereo partly drawn) [fulvestrant] as the molecule, how does the “Median PFS” value ([9]; SERENA-2, patients treated with fulvestrant) read?
Its value is 3.7 months.
